Results reported in ChEMBL document CHEMBL4373727, “Thienopyrimidinone Derivatives That Inhibit Bacterial tRNA (Guanine37-N1)-Methyltransferase (TrmD) by Restructuring the Active Site with a Tyrosine-Flipping Mechanism” (J Med Chem, 2019).
Values after ≈ are worked out from the molar mass of the structure shown. Active and inactive are the calls of the source. The rule behind the calls is not given here.

How the values were obtained:
[1] = target: T1, tRNA (guanine-N(1)-)-methyltransferase (Pseudomonas aeruginosa (strain ATCC 15692 / DSM 22644 / CIP 104116 / JCM14847 / LMG 12228 / 1C / PRS 101 / PAO1), UniProt Q9HXQ1); test: (§1) Inhibition of Pseudomonas aeruginosa tRNA (guanine(37)-N1)-methyltransferase (Leu5 to Asp25 residues) expressed in Escherichia coli BL21 (DE3) Rosetta T1R cells assessed as reduction in S-adenosyl-L-homocysteine production preincubated for 15 mins followed by 1.5 uM of tRNALeu(CAG) substrate and SAM addition and measured after 45 mins by MTase-Glo assay
T1 sequence (Q9HXQ1 whole entry): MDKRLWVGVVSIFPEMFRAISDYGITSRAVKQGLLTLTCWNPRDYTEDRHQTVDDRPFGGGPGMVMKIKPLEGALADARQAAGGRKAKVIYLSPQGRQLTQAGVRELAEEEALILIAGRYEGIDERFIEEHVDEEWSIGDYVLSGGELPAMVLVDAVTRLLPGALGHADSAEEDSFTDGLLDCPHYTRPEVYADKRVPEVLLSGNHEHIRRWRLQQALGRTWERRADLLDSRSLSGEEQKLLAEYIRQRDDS
Summary of the method: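 MTase-Glo luminescence assay. 8 nM TrmD preincubated 15 min at ambient temperature with serially diluted inhibitor (0–500 μM) in 50 mM Tris-HCl pH 8.0, 80 mM NaCl, 1 mM MgCl2, 0.5 mM DTT, 0.01% Triton X-100. Reaction with 2 μM SAM and tRNALeu(CAG), 45 min at 37 °C. Detection 30 min in the dark, SAH read against a standard curve. IC50 by nonlinear regression. Two independent experiments in duplicate.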

[2] = target: T1, tRNA (guanine-N(1)-)-methyltransferase; test: as §1, with “BL21 Rosetta” for “BL21”, “(DE3)” for “(DE3) Rosetta T1R cells”, “15” for “1.5”
Summary of the method: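 tRNA competition: same MTase-Glo assay with 8 nM PaTrmD and 2 μM SAM, 15 min preincubation and 45 min reaction at 37 °C. tRNALeu(CAG) at 1.5, 4.5 or 15 μM. IC50 from dose–response curves, duplicate data points.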

[3] = target: T2, tRNA (guanine-N(1)-)-methyltransferase (Pseudomonas aeruginosa (strain ATCC 15692 / DSM 22644 / CIP 104116 / JCM14847 / LMG 12228 / 1C / PRS 101 / PAO1)) (UniProt Q9HXQ1); test: Binding affinity to Pseudomonas aeruginosa tRNA (guanine(37)-N1)-methyltransferase (Leu5 to Asp25 residues) expressed in Escherichia coli BL21 (DE3) Rosetta T1R cells assessed as dissociation rate constant by surface plasmon resonance assay
T2 sequence (whole entry): T1 sequence (Q9HXQ1 whole entry)
Summary of the method: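 SPR at 25 °C. His-tagged TrmD (50 μg/mL) captured on an anti-His antibody surface (about 2200 RU), with a blank reference cell. Buffer: 50 mM Tris-HCl pH 8, 150 mM NaCl, 1 mM MgCl2, 1 mM DTT, 0.05% Tween-20. Analyte in 2-fold dilutions, injected lowest to highest at 30 μL/min, 30 s contact, 240 s dissociation. KD from steady-state affinity fit.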

Streptococcus pneumoniae [4] = test: Antibacterial activity against Streptococcus pneumoniae ATCC 49619 at 100 uM incubated for 24 hrs; type: functional, organism-based
Summary of the method: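 Single 100 μM screen in MH medium with 3% defibrinated sheep blood at 37 °C under 5% CO2, ~5×10^5 cells/mL, 24 h.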

Escherichia coli = test: Antibacterial activity against Escherichia coli BW25113 incubated for 24 hrs by serial broth microdilution method; type: functional, organism-based
Summary of the method: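 Log-phase cultures from four colonies grown overnight at 37 °C, inoculated at ~5×10^5 cells/mL in cation-adjusted Mueller–Hinton broth with serially diluted compound. Grown 24 h at 37 °C, then OD600 read. MIC50/MIC90 are the concentrations giving 50%/90% growth inhibition relative to drug-free controls. Two independent experiments in duplicate.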

Streptococcus pneumoniae [5] = test: Antibacterial activity against Streptococcus pneumoniae ATCC 49619 incubated for 24 hrs by serial broth microdilution method; type: functional; settings: ATCC 49619, 24 h
Summary of the method: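 Cultured in MH medium plus 3% defibrinated sheep blood at 37 °C, 5% CO2. Log-phase inoculum ~5×10^5 cells/mL was exposed to serial compound dilutions for 24 h. MIC50/MIC90 are relative to drug-free controls. Two independent experiments in duplicate.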

[6] = tested on: Mycobacterium tuberculosis; test: Antibacterial activity against Mycobacterium tuberculosis ATCC 27294 incubated for 7 days by broth dilution method; type: functional; settings: ATCC 27294, 168 h
Summary of the method: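 M. tuberculosis ATCC 27294 in complete 7H9 with 0.05% Tween 80, 0.5% glycerol and 10% ADC. Mid-log cells adjusted to OD600 0.1 and added 1:1 to 2-fold serial compound dilutions (highest 100 μM). Incubated 7 d at 37 °C with shaking at 80 rpm, then OD600 read. Isoniazid positive control. MIC50/MIC90 versus drug-free controls. Biological duplicates.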

Acinetobacter baumannii = test: Bactericidal activity against Acinetobacter baumannii ATCC 17961 assessed as reduction in CFU at 1 to 4 times MIC90 incubated for 24 hrs; type: functional; settings: ATCC 17961, 24 h, read-out: MBC99.9
Klebsiella pneumoniae = test: Bactericidal activity against Klebsiella pneumoniae ATCC 13883 assessed as reduction in CFU at 1 to 4 times MIC90 incubated for 24 hrs; type: functional, organism-based
Staphylococcus aureus = test: Bactericidal activity against methicillin-resistant Staphylococcus aureus ATCC 43300 assessed as reduction in CFU at 1 to 4 times MIC90 incubated for 24 hrs; type: functional; settings: ATCC 43300, 24 h, read-out: MBC99.9
[7] = tested on: Mycobacterium tuberculosis; test: Bactericidal activity against Mycobacterium tuberculosis H37Rv assessed as reduction in CFU at 1 to 4 times MIC90 incubated for 7 days; type: functional; settings: 168 h, read-out: MBC99.9
Summary of the method: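 Then plated on complete 7H10 agar for CFU. Inoculum plated at time zero. MBC99.9 is a 1000-fold CFU reduction versus the time-zero inoculum.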

[8] = target: T3, tRNA (guanine-N(1)-)-methyltransferase (Staphylococcus aureus (strain NCTC 8325 / PS 47)) (UniProt Q2FZ43); test: Binding affinity to full length Staphylococcus aureus tRNA (guanine(37)-N1)-methyltransferase expressed in Escherichia coli BL21 (DE3) assessed as thermal stabilization of protein by measuring change in melting temperature at 0.1 mM by SYPRO orange based thermal shift assay
T3 sequence (whole entry): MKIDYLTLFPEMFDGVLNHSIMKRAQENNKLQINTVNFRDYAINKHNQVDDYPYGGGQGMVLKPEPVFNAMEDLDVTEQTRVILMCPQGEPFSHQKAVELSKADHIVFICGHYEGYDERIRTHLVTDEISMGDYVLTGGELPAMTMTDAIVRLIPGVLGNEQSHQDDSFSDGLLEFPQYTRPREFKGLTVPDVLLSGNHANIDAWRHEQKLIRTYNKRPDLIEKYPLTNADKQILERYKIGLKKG

SMILES	IC50 [1] [nM]	IC50 [2] [nM]	Kdiss [3] [s⁻¹]	Activity (Streptococcus pneumoniae [4])	MIC50 (Escherichia coli)	MIC90 (Escherichia coli)	MIC50 (Streptococcus pneumoniae [5]) [µM]	MIC90 (Streptococcus pneumoniae [5]) [µM]	MIC50 [6] [µM]	MIC90 [6] [µM]	MBC (Acinetobacter baumannii) [µM]	MBC99.9 (Klebsiella pneumoniae)	MBC (Staphylococcus aureus) [µM]	MBC [7] [µM]	ΔTm [8] [°C]
CCCCCCCCNCc1ccc(CNC(=O)c2csc3nc[nH]c(=O)c23)cc1	24	260	0.0218	Active	inactive	inactive	60 (≈ 25.6 µg/mL)	73 (≈ 31.1 µg/mL)	78 (≈ 33.3 µg/mL)	> 100	> 100	inactive	54 (≈ 23 µg/mL)	> 100	–
NC1CCN(Cc2ccc(CNC(=O)c3csc4nc[nH]c(=O)c34)cc2)CC1	180	840	0.0117	inactive	–	–	–	–	–	–	–	–	–	–	1 to 13
